From ChEMBL document CHEMBL1275580, “Antifungal susceptibilities among different serotypes of Cryptococcus gattii and Cryptococcus neoformans” (2009)
Converted amounts (≈) assume the structure as drawn.

Key:
Cryptococcus neoformans [1] = assay: Antifungal activity against Cryptococcus neoformans after 72 hrs by broth microdilution method; assay type: functional
How it was run: (§1)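 Isolates subcultured at least twice on Sabouraud dextrose agar; serotype assigned by multiplex PCR, species confirmed on canavanine-glycine-bromothymol blue medium. CLSI M27-A2 broth microdilution in RPMI 1640 buffered to pH 7.0 with MOPS, inoculum 0.5 × 10^3 to 2.5 × 10^3 cells/ml, 35°C. Final drug ranges were 0.015–8 or 0.25–64 μg/ml depending on agent. MIC read at 72 h as 50% turbidity reduction versus growth control, or as 100% inhibition for the polyene. C. krusei ATCC 6258 and C. parapsilosis ATCC 22019 served as QC strains.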

Cryptococcus neoformans [2] = assay: Antifungal activity against Cryptococcus neoformans serotype AD after 72 hrs by broth microdilution method; assay type: functional; how it was run: as §1
[3] = tested on: Cryptococcus gattii species complex; assay: Antifungal activity against Cryptococcus gattii serotype C after 72 hrs by broth microdilution method; assay type: functional, Cryptococcus bacillisporus
How it was run: (§2)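 Isolates subcultured at least twice on Sabouraud dextrose agar; serotype by multiplex PCR, species confirmed on canavanine-glycine-bromothymol blue medium. CLSI M27-A2 broth microdilution in RPMI 1640 with MOPS, pH 7.0. Inoculum 0.5–2.5 × 10^3 cells/ml, 35°C. Final drug range 0.015–8 or 0.25–64 μg/ml. MIC at 72 h read as 50% turbidity reduction versus growth control, or 100% inhibition for the polyene.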

[4] = tested on: Cryptococcus gattii species complex; assay: Antifungal activity against Cryptococcus gattii serotype B after 72 hrs by broth microdilution method; assay type: functional, Cryptococcus bacillisporus; how it was run: as §2
[5] = tested on: Cryptococcus gattii species complex; assay: Antifungal activity against Cryptococcus gattii after 72 hrs by broth microdilution method; assay type: functional, Cryptococcus bacillisporus; how it was run: as §2
Cryptococcus neoformans [6] = assay: Antifungal activity against Cryptococcus neoformans serotype A after 72 hrs by broth microdilution method; assay type: functional; how it was run: as §1
Cryptococcus neoformans [7] = assay: Antifungal activity against Cryptococcus neoformans serotype D after 72 hrs by broth microdilution method; assay type: functional; how it was run: as §1

Compound | MIC50 (Cryptococcus neoformans [1]) | MIC90 (Cryptococcus neoformans [1]) | MIC50 (Cryptococcus neoformans [2]) | MIC90 (Cryptococcus neoformans [2]) | MIC50 [3] | MIC90 [3] | MIC50 [4] | MIC90 [4] | MIC50 [5] | MIC90 [5] | MIC50 (Cryptococcus neoformans [6]) | MIC90 (Cryptococcus neoformans [6]) | MIC50 (Cryptococcus neoformans [7]) | MIC90 (Cryptococcus neoformans [7]) | MIC (Cryptococcus neoformans [1]) | MIC (Cryptococcus neoformans [2]) | MIC [3] | MIC (Cryptococcus neoformans [7])
C[C@@H]1[C@H](O)[C@@H](C)/C=C/C=C/C=C/C=C/C=C/C=C/C=C/[C@H](O[C@@H]2O[C@H](C)[C@@H](O)[C@H](N)[C@@H]2O)C[C@@H]2O[C@](O)(C[C@@H](O)C[C@@H](O)[C@H](O)CC[C@@H](O)C[C@@H](O)CC(=O)O[C@H]1C)C[C@H](O)[C@H]2C(=O)O [AMPHOTERICIN B] | 0.25 µg/mL (≈ 0.271 µM) | 0.5 µg/mL (≈ 0.541 µM) | 0.25 µg/mL (≈ 0.271 µM) | 0.25 µg/mL (≈ 0.271 µM) | 0.25 µg/mL (≈ 0.271 µM) | 0.5 µg/mL (≈ 0.541 µM) | 0.25 µg/mL (≈ 0.271 µM) | 0.25 µg/mL (≈ 0.271 µM) | 0.25 µg/mL (≈ 0.271 µM) | 0.25 µg/mL (≈ 0.271 µM) | 0.25 µg/mL (≈ 0.271 µM) | 0.5 µg/mL (≈ 0.541 µM) |  |  |  |  |  | 
OC(Cn1cncn1)(Cn1cncn1)c1ccc(F)cc1F [FLUCONAZOLE] | 2 µg/mL (≈ 6.53 µM) | 4 µg/mL (≈ 13.1 µM) | 2 µg/mL (≈ 6.53 µM) | 4 µg/mL (≈ 13.1 µM) | 2 µg/mL (≈ 6.53 µM) | 4 µg/mL (≈ 13.1 µM) | 2 µg/mL (≈ 6.53 µM) | 8 µg/mL (≈ 26.1 µM) | 2 µg/mL (≈ 6.53 µM) | 8 µg/mL (≈ 26.1 µM) | 2 µg/mL (≈ 6.53 µM) | 4 µg/mL (≈ 13.1 µM) |  |  |  |  |  | 
Nc1nc(=O)[nH]cc1F [FLUCYTOSINE] | 4 µg/mL (≈ 31 µM) | 8 µg/mL (≈ 62 µM) | 4 µg/mL (≈ 31 µM) | 8 µg/mL (≈ 62 µM) | 2 µg/mL (≈ 15.5 µM) | 8 µg/mL (≈ 62 µM) | 2 µg/mL (≈ 15.5 µM) | 4 µg/mL (≈ 31 µM) | 2 µg/mL (≈ 15.5 µM) | 8 µg/mL (≈ 62 µM) | 4 µg/mL (≈ 31 µM) | 4 µg/mL (≈ 31 µM) | 4 µg/mL (≈ 31 µM) | 8 µg/mL (≈ 62 µM) |  |  |  | 
C[C@@H](c1nc(-c2ccc(C#N)cc2)cs1)[C@](O)(Cn1cncn1)c1cc(F)ccc1F [ISAVUCONAZOLE] | < 0.015 µg/mL | 0.06 µg/mL (≈ 0.137 µM) | < 0.015 µg/mL | 0.03 µg/mL (≈ 0.0686 µM) | < 0.015 µg/mL | 0.03 µg/mL (≈ 0.0686 µM) | 0.03 µg/mL (≈ 0.0686 µM) | 0.06 µg/mL (≈ 0.137 µM) | 0.03 µg/mL (≈ 0.0686 µM) | 0.06 µg/mL (≈ 0.137 µM) | 0.03 µg/mL (≈ 0.0686 µM) | 0.125 µg/mL (≈ 0.286 µM) | < 0.015 µg/mL | 0.03 µg/mL (≈ 0.0686 µM) | < 0.015 µg/mL | < 0.015 µg/mL | < 0.015 µg/mL | < 0.015 µg/mL
CC[C@@H]([C@H](C)O)n1ncn(-c2ccc(N3CCN(c4ccc(OC[C@@H]5CO[C@@](Cn6cncn6)(c6ccc(F)cc6F)C5)cc4)CC3)cc2)c1=O [POSACONAZOLE] | 0.03 µg/mL (≈ 0.0428 µM) | 0.06 µg/mL (≈ 0.0856 µM) | 0.03 µg/mL (≈ 0.0428 µM) | 0.06 µg/mL (≈ 0.0856 µM) | 0.03 µg/mL (≈ 0.0428 µM) | 0.06 µg/mL (≈ 0.0856 µM) | 0.03 µg/mL (≈ 0.0428 µM) | 0.125 µg/mL (≈ 0.178 µM) | 0.03 µg/mL (≈ 0.0428 µM) | 0.125 µg/mL (≈ 0.178 µM) | 0.06 µg/mL (≈ 0.0856 µM) | 0.25 µg/mL (≈ 0.357 µM) | < 0.015 µg/mL | 0.06 µg/mL (≈ 0.0856 µM) |  |  |  | < 0.015 µg/mL
C[C@@H](c1ncncc1F)[C@](O)(Cn1cncn1)c1ccc(F)cc1F [VORICONAZOLE] | 0.06 µg/mL (≈ 0.172 µM) | 0.25 µg/mL (≈ 0.716 µM) | 0.06 µg/mL (≈ 0.172 µM) | 0.125 µg/mL (≈ 0.358 µM) | 0.125 µg/mL (≈ 0.358 µM) | 0.25 µg/mL (≈ 0.716 µM) | 0.125 µg/mL (≈ 0.358 µM) | 0.25 µg/mL (≈ 0.716 µM) | 0.125 µg/mL (≈ 0.358 µM) | 0.25 µg/mL (≈ 0.716 µM) | 0.06 µg/mL (≈ 0.172 µM) | 0.25 µg/mL (≈ 0.716 µM) | 0.03 µg/mL (≈ 0.0859 µM) | 0.25 µg/mL (≈ 0.716 µM) |  |  |  | 
